# Test results reported in ChEMBL document CHEMBL1287787, “Design and synthesis of disubstituted thiophene and thiazole based inhibitors of JNK” (Bioorg Med Chem Lett, 2010).
# Experiments:
# [1] = target: Receptor-interacting serine/threonine-protein kinase 2 (Homo sapiens) (UniProt O43353); assay: Inhibition of RIPK2 at 10 uM
# [2] = target: T1, Mitogen-activated protein kinase 10 (Homo sapiens, UniProt P53779); details: 10 uM
# [3] = target: Tyrosine-protein kinase JAK1 (Homo sapiens) (UniProt P23458); assay: Inhibition of JAK1 at 10 uM
# [4] = Metabolic stability in human liver microsomes assessed as compound remaining after 30 mins; format: ADME, Microsome; details: read-out: Stability
# How it was run: (§1)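 Test compound incubated with mouse or human liver microsomes for 30 min. Read-out is the percent of parent compound remaining at the end of the incubation.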
# [5] = target: Serine/threonine-protein kinase MARK2 (Homo sapiens) (UniProt Q7KZI7); assay: Inhibition of MARK2 at 10 uM
# [6] = target: T2, Mitogen-activated protein kinase 1 (Homo sapiens, UniProt P28482); assay: Inhibition of MAPK1 at 10 uM
# [7] = target: Cyclin-dependent kinase 2/cyclin A (Homo sapiens) (UniProt P24941+P20248+P78396); assay: Inhibition of CDK2/cyclin A at 10 uM; format: protein-complex assay
# [8] = target: Mitogen-activated protein kinase 9 (Homo sapiens, UniProt P45984); assay: Inhibition of recombinant JNK2 after 60 mins by TR-FRET assay
# [9] = target: Rho-associated protein kinase 2 (Homo sapiens) (UniProt O75116); assay: Inhibition of ROCK2 at 10 uM
# [10] = target: Protein kinase C beta type (Homo sapiens) (UniProt P05771); assay: Inhibition of PRKCB1 at 10 uM
# [11] = target: cAMP-dependent protein kinase catalytic subunit alpha (Homo sapiens) (UniProt P17612); assay: Inhibition of PRKACA at 10 uM
# [12] = target: Macrophage colony-stimulating factor 1 receptor (Homo sapiens) (UniProt P07333); assay: Inhibition of CSF1R at 10 uM
# [13] = target: Serine/threonine-protein kinase PAK 4 (Homo sapiens) (UniProt O96013); assay: Inhibition of PAK4 at 10 uM
# [14] = target: Glycogen synthase kinase-3 beta (Homo sapiens) (UniProt P49841); assay: Inhibition of GSK3-beta at 10 uM
# [15] = target: Dual specificity protein kinase CLK1 (Homo sapiens) (UniProt P49759); assay: Inhibition of CLK1 at 10 uM
# [16] = test system: RAF proto-oncogene serine/threonine-protein kinase (Homo sapiens), P04049 [Y340D,Y341D]; assay: Inhibition of RAF1 Y340D/Y341D mutant at 10 uM
# [17] = target: Proto-oncogene tyrosine-protein kinase receptor Ret (Homo sapiens) (UniProt P07949); assay: Inhibition of RET at 10 uM
# [18] = target: Serine/threonine-protein kinase PLK3 (Homo sapiens) (UniProt Q9H4B4); assay: Inhibition of PLK3 at 10 uM
# [19] = target: Serine/threonine-protein kinase 16 (Homo sapiens) (UniProt O75716); assay: Inhibition of STK16 at 10 uM
# [20] = target: Dual specificity tyrosine-phosphorylation-regulated kinase 1B (Homo sapiens) (UniProt Q9Y463); assay: Inhibition of DYRK1B at 10 uM
# [21] = target: Tyrosine-protein kinase Lck (Homo sapiens) (UniProt P06239); assay: Inhibition of LCK at 10 uM
# [22] = target: Mitogen-activated protein kinase 8 (Homo sapiens, UniProt P45983); assay: Inhibition of recombinant JNK1 after 60 mins by TR-FRET assay
# [23] = target: Receptor tyrosine-protein kinase erbB-4 (Homo sapiens) (UniProt Q15303); assay: Inhibition of ERBB4 at 10 uM
# [24] = target: Protein-tyrosine kinase 2-beta (Homo sapiens) (UniProt Q14289); assay: Inhibition of PTK2B at 10 uM
# [25] = target: Receptor-type tyrosine-protein kinase FLT3 (Homo sapiens) (UniProt P36888); assay: Inhibition of FLT3 at 10 uM
# [26] = target: Cyclin-dependent kinase 5/CDK5 activator 1 (Homo sapiens) (UniProt Q00535+Q15078); assay: Inhibition of CDK5/p25 at 10 uM; format: protein-complex assay
# [27] = target: RAC-alpha serine/threonine-protein kinase (Homo sapiens) (UniProt P31749); assay: Inhibition of AKT1 at 10 uM
# [28] = target: Serine/threonine-protein kinase PLK1 (Homo sapiens) (UniProt P53350); assay: Inhibition of PLK1 at 10 uM
# [29] = target: Serine/threonine-protein kinase PLK2 (Homo sapiens) (UniProt Q9NYY3); assay: Inhibition of PLK2 at 10 uM
# [30] = Metabolic stability in mouse liver microsomes assessed as compound remaining after 30 mins; format: ADME, Microsome; details: read-out: Stability; how it was run: as §1
# [31] = target: Serine/threonine-protein kinase Chk1 (Homo sapiens) (UniProt O14757); assay: Inhibition of CHEK1 at 10 uM
# [32] = target: T2, Mitogen-activated protein kinase 1; assay: Inhibition of recombinant Erk2 after 60 mins by TR-FRET assay
# [33] = target: Dual specificity protein kinase TTK (Homo sapiens) (UniProt P33981); assay: Inhibition of TTK at 10 uM
# [34] = target: Mitogen-activated protein kinase 14 (Homo sapiens, UniProt Q16539); assay: Inhibition of recombinant p38alpha after 60 mins by TR-FRET assay
# [35] = target: Tyrosine-protein kinase SYK (Homo sapiens) (UniProt P43405); assay: Inhibition of SYK at 10 uM
# [36] = test system: MDCK; assay: Efflux ratio of permeability from […] side in MDCK cells expressing p-gp after 120 mins; format: ADME, cell-based, Canis lupus familiaris; details: dog, 2 h
# [37] = target: Platelet-derived growth factor receptor alpha (Homo sapiens) (UniProt P16234); assay: Inhibition of PDGFRA at 10 uM
# [38] = target: Serine/threonine-protein kinase 3 (Homo sapiens) (UniProt Q13188); assay: Inhibition of STK3 at 10 uM
# [39] = target: T1, Mitogen-activated protein kinase 10; assay: Inhibition of recombinant JNK3 after 60 mins by TR-FRET assay
# [40] = target: PI3-kinase p110-alpha/p85-alpha (Homo sapiens) (UniProt P27986+P42336); assay: Inhibition of PIK3CA/PIK3R1 at 10 uM; format: protein-complex assay
# [41] = target: Calcium/calmodulin-dependent protein kinase type II subunit alpha (Homo sapiens) (UniProt Q9UQM7); assay: Inhibition of CAMK2A at 10 uM
# [42] = target: Insulin receptor (Homo sapiens) (UniProt P06213); assay: Inhibition of INSR at 10 uM
# [43] = target: Tyrosine-protein kinase ABL1 (Homo sapiens) (UniProt P00519); assay: Inhibition of ABL1 at 10 uM
# [44] = target: Cyclin-dependent kinase 1/cyclin B (Homo sapiens) (UniProt P06493+P14635+Q8WWL7+O95067); assay: Inhibition of CDK1/cyclin B at 10 uM; format: protein-complex assay
# [45] = target: Aurora kinase A (Homo sapiens) (UniProt O14965); assay: Inhibition of AURKA at 10 uM
# T2 sequence (P28482 whole entry): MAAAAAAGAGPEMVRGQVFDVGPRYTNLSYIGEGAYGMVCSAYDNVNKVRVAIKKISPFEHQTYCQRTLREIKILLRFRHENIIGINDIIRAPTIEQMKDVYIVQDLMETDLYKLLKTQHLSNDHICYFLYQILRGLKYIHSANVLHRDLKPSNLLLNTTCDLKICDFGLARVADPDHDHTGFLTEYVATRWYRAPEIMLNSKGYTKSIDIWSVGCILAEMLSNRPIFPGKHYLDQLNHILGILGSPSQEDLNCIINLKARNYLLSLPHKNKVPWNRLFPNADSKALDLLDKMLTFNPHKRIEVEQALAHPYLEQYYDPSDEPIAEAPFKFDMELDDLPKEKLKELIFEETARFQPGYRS
# T1 sequence (P53779 whole entry): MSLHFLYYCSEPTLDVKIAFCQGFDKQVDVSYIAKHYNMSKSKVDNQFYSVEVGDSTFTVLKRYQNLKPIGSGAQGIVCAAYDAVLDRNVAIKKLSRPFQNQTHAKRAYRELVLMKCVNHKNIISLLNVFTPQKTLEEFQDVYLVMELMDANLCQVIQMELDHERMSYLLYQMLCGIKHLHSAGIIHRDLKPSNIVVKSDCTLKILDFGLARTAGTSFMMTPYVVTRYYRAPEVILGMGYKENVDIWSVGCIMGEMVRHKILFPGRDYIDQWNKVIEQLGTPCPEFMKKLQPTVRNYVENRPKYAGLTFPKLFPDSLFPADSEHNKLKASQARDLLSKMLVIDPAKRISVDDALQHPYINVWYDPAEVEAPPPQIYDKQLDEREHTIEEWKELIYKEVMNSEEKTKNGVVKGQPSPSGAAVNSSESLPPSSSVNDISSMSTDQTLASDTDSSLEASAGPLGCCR
# Rho-associated protein kinase 2 (Homo sapiens), sequence (O75116 whole entry, looked up): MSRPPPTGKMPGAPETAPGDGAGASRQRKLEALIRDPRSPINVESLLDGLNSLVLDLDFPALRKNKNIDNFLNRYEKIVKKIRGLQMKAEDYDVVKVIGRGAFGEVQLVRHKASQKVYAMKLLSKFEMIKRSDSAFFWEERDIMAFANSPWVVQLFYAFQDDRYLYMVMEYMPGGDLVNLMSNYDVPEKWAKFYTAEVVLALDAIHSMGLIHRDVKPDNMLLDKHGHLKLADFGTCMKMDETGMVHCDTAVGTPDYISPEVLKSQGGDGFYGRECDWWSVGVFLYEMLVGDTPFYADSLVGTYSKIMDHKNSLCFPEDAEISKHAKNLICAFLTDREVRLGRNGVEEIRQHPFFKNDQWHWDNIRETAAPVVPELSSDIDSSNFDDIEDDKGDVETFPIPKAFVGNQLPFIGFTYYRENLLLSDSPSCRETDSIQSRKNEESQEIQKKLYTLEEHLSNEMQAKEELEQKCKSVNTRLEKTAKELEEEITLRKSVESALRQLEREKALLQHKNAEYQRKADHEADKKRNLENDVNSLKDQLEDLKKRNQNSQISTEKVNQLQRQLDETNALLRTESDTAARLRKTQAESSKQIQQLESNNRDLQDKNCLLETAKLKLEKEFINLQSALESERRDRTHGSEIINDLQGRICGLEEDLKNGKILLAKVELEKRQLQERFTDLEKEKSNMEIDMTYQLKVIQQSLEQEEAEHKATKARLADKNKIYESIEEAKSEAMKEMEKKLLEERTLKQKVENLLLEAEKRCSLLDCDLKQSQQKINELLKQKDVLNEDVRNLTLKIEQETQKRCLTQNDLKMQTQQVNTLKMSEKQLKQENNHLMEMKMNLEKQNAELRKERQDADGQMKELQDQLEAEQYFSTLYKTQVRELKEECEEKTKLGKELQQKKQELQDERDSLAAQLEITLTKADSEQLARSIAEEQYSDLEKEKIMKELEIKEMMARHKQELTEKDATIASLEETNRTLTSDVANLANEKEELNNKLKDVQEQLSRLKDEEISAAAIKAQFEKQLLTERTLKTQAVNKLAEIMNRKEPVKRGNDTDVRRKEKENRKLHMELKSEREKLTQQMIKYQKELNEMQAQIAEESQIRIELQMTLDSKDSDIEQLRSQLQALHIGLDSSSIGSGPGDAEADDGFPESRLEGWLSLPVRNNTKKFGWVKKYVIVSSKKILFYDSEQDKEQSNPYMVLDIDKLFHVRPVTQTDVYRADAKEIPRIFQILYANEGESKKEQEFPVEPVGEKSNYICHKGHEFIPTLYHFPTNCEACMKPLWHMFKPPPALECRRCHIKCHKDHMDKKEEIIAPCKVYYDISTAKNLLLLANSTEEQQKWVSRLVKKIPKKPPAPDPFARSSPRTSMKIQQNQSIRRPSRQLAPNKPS
# Mitogen-activated protein kinase 9, sequence (P45984 whole entry): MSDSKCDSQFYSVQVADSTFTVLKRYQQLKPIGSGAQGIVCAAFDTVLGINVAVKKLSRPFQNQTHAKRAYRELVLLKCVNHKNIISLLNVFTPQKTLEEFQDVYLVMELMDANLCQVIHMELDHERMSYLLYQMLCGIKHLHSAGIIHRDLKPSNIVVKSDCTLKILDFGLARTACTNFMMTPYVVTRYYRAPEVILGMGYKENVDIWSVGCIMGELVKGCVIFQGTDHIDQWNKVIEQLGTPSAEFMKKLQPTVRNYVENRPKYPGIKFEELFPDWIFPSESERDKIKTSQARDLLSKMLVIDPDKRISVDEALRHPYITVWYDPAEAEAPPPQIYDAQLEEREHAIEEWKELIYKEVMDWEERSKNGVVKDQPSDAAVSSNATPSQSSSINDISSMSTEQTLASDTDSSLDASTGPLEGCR
# Glycogen synthase kinase-3 beta (Homo sapiens), sequence (P49841 whole entry, looked up): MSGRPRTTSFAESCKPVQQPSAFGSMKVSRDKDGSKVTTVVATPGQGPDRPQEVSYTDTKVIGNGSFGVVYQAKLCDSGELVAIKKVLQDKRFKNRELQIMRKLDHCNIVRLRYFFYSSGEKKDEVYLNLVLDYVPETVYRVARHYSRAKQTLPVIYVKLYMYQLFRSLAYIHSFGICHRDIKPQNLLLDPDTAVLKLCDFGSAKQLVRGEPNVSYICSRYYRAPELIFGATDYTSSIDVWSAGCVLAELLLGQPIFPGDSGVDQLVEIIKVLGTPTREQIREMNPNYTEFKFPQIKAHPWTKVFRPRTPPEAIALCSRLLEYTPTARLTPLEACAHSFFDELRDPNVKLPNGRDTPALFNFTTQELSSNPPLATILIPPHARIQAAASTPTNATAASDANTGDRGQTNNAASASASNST
# Serine/threonine-protein kinase Chk1 (Homo sapiens), sequence (O14757 whole entry): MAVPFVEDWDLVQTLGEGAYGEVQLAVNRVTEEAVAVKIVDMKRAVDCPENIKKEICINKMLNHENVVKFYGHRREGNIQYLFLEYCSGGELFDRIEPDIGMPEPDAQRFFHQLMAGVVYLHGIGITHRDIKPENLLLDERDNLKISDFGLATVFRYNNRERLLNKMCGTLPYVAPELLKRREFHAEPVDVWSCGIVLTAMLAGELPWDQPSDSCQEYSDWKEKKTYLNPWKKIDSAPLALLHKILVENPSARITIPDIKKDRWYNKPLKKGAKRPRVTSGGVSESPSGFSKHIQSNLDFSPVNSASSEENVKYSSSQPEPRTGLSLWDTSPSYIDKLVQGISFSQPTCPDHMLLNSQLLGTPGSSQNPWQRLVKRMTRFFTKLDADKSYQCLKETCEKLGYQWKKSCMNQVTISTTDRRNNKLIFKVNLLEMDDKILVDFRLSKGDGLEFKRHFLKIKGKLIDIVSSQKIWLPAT
# Mitogen-activated protein kinase 14, sequence (Q16539 whole entry): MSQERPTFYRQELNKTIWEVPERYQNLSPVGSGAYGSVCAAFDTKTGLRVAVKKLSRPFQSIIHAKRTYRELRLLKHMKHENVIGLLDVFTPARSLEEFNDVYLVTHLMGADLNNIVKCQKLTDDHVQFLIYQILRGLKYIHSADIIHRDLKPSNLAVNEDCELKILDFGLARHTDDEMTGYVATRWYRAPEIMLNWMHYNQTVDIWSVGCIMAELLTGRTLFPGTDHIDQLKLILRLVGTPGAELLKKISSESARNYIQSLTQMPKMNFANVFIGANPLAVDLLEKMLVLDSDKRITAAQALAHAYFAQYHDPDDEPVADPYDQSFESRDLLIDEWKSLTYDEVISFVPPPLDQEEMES
# Receptor-type tyrosine-protein kinase FLT3 (Homo sapiens), sequence (P36888 whole entry): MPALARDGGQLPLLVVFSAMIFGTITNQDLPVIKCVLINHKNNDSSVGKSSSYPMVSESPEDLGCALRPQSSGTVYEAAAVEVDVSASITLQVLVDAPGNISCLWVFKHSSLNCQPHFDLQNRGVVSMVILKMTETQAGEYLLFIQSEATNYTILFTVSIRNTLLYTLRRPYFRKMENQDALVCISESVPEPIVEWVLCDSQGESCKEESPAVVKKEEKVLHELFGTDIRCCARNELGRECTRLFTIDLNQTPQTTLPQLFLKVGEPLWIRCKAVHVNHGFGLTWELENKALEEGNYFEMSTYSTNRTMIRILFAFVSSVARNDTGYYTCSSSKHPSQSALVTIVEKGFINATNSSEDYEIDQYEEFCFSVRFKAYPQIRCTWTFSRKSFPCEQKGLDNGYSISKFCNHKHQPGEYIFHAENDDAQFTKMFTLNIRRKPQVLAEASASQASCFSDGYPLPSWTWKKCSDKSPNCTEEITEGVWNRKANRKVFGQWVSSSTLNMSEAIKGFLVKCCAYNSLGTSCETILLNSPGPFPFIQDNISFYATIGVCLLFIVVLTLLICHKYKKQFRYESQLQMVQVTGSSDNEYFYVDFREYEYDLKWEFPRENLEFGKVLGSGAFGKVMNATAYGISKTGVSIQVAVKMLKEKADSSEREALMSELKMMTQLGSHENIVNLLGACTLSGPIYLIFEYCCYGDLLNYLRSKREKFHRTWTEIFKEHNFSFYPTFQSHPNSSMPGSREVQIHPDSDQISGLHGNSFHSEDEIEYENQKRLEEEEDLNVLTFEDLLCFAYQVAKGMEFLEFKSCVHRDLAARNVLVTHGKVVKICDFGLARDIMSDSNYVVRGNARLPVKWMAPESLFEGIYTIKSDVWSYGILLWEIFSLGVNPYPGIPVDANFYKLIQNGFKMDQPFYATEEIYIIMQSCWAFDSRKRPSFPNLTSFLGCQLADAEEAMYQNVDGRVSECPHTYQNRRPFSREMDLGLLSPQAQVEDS
smiles,measurement,setting,value
O=C(Cc1cccc2cnccc12)Nc1scnc1-c1cscn1,Inihibition,[1],16%
same,Inihibition,[2],69%
same,Inihibition,[3],4%
same,remaining at 0.5 h,[4],79%
same,Inihibition,[5],8%
same,Inihibition,[6],16%
same,Inihibition,[7],9%
same,IC50,[8],470 nM
same,Inihibition,[9],3%
same,Inihibition,[10],18%
same,Inihibition,[11],14%
same,Inihibition,[12],33%
same,Inihibition,[13],-4%
same,Inihibition,[14],13%
same,Inihibition,[15],7%
same,Inihibition,[16],5%
same,Inihibition,[17],21%
same,Inihibition,[18],17%
same,Inihibition,[19],9%
same,Inihibition,[20],21%
same,Inihibition,[21],6%
same,IC50,[22],48 nM
same,Inihibition,[23],4%
same,Inihibition,[24],6%
same,Inihibition,[25],37%
same,Inihibition,[26],9%
same,Inihibition,[27],2%
same,Inihibition,[28],8%
same,Inihibition,[29],24%
same,remaining at 0.5 h,[30],50%
same,Inihibition,[31],8%
same,IC50,[32],> 50000 nM
same,Inihibition,[33],85%
same,IC50,[34],> 50000 nM
same,Inihibition,[35],6%
same,Ratio,[36],1.9
same,Inihibition,[37],7%
same,Inihibition,[38],5%
same,IC50,[39],77 nM
same,Inihibition,[40],31%
same,Inihibition,[41],9%
same,Inihibition,[42],3%
same,Inihibition,[43],7%
same,Inihibition,[44],4%
same,Inihibition,[45],27%
